Measured values taken from ChEMBL document CHEMBL4673268, “The optimization of a novel selective antagonist for human M muscarinic acetylcholine receptor” (Bioorg Med Chem Lett, 2020).
Active and inactive are the calls of the source. No cut-off for these calls is given here.

Columns and labels:
[1] = molecular target: Muscarinic acetylcholine receptors; M2 & M3 (Homo sapiens) (UniProt P20309+P08172); test: Selectivity for human muscarinic M2 receptor over muscarinic M3 receptor (unknown origin); format: protein assay
Chain of Muscarinic acetylcholine receptors; M2 & M3 (Homo sapiens) (P20309 whole entry, looked up, one chain of several): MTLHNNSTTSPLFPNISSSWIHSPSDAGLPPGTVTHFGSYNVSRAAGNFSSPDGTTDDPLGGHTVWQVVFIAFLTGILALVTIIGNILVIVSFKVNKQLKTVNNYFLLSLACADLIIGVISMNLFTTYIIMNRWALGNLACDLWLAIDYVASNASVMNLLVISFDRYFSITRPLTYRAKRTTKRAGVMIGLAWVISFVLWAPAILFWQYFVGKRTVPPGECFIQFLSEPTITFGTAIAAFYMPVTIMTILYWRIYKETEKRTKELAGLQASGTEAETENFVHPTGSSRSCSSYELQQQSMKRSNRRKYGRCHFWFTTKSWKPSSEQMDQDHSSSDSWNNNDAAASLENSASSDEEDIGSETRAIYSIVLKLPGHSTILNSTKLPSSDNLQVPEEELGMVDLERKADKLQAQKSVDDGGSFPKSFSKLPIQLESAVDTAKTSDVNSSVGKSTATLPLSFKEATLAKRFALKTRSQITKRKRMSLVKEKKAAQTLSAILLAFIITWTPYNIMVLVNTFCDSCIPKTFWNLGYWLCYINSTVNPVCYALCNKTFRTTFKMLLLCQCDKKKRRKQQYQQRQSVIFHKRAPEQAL

[2] = molecular target: Muscarinic acetylcholine receptor M2 and M4 (Homo sapiens) (UniProt P08173+P08172); test: Selectivity for human muscarinic M2 receptor over muscarinic M4 receptor (unknown origin); format: protein assay
[3] = molecular target: Muscarinic acetylcholine receptors; M1 & M2 (Homo sapiens) (UniProt P11229+P08172); test: Selectivity for human muscarinic M2 receptor over muscarinic M1 receptor (unknown origin); format: protein assay
[4] = molecular target: T1, Muscarinic acetylcholine receptor M2 (Homo sapiens) (UniProt P08172); test: Antagonist activity at muscarinic M2 receptor (unknown origin) at 100 uM by acetylcholine titration assay; settings: filed as antagonist
T1 sequence (whole entry): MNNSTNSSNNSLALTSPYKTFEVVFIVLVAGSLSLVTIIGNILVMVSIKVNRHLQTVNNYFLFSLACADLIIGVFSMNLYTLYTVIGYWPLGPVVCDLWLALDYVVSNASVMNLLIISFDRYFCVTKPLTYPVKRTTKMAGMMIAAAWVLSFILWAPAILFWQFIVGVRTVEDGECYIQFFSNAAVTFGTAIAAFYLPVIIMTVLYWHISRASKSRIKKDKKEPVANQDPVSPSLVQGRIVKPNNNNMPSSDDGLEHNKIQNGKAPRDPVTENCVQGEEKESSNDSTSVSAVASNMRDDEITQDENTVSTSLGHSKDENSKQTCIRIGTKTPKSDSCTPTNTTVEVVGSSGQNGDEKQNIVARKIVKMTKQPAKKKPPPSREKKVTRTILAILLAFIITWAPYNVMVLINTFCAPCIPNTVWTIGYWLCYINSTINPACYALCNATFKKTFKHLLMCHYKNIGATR
In short: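 Acetylcholine titration curves were run in a radioligand binding format, without and with test ligand at 100 μM. A rightward shift of the ACh curve was taken to indicate negative allosteric modulation, and no shift to indicate orthosteric antagonism.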

[5] = molecular target: T2, Muscarinic acetylcholine receptor M4 (Homo sapiens, UniProt P08173); test: Displacement of [3H]-NMS from muscarinic M4 receptor (unknown origin) expressed in CHO-K1 cell membranes assessed as inhibition constant by radioligand competition analysis; parameters: species or system Cell membrane
T2 sequence (P08173 whole entry): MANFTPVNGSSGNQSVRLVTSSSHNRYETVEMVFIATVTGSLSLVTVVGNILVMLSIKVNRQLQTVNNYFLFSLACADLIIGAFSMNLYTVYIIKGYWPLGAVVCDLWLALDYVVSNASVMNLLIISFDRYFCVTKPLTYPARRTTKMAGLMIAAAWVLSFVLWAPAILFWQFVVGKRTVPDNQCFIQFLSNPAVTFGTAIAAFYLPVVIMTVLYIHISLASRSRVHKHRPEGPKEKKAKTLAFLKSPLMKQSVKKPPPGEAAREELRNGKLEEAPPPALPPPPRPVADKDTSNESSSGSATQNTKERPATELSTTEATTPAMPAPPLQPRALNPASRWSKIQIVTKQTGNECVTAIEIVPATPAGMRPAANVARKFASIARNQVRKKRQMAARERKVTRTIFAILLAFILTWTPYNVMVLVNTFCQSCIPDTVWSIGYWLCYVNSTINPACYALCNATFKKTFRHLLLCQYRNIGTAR
In short: (§1)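 Inhibition constants came from radioligand competition binding. Acetylcholine and atropine were included as positive controls for competitive binding. Values are given as mean ± SEM.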

[6] = molecular target: Muscarinic acetylcholine receptor M3 (Homo sapiens, UniProt P20309); test: Displacement of [3H]-NMS from muscarinic M3 receptor (unknown origin) expressed in CHO-K1 cell membranes assessed as inhibition constant by radioligand competition analysis; parameters: species or system Cell membrane; in short: as §1
Chain of Muscarinic acetylcholine receptor M3 (P20309 whole entry): as the sequence (P20309 whole entry, looked up, one chain of several) above

[7] = molecular target: T3, Muscarinic acetylcholine receptor M2 (Homo sapiens, UniProt P08172); test: Displacement of [3H]-NMS from muscarinic M2 receptor (unknown origin) expressed in CHO-K1 cell membranes assessed as inhibition constant by radioligand competition analysis; parameters: species or system Cell membrane
T3 sequence (P08172 whole entry): T1 sequence (whole entry)

[8] = molecular target: T4, Muscarinic acetylcholine receptor M1 (Homo sapiens, UniProt P11229); test: Displacement of [3H]-NMS from muscarinic M1 receptor (unknown origin) expressed in CHO-K1 cell membranes assessed as inhibition constant by radioligand competition analysis; parameters: species or system Cell membrane; in short: as §1
T4 sequence (P11229 whole entry): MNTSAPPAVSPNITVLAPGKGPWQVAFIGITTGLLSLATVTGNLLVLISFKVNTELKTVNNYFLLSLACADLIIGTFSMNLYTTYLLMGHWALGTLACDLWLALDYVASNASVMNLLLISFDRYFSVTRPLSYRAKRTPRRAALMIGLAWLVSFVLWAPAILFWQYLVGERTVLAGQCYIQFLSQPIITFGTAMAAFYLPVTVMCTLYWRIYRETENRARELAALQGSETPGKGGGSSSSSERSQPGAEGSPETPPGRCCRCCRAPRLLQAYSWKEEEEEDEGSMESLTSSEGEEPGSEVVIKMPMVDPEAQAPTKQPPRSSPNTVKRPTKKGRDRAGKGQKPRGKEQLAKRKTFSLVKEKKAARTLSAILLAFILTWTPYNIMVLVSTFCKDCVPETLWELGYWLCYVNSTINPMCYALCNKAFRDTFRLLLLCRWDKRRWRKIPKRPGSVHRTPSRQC

[9] = molecular target: T3, Muscarinic acetylcholine receptor M2; test: Antagonist activity at human muscarinic M2 receptor expressed in CHO cells co-expressing Galpha15 assessed as inhibition of acetylcholine-induced calcium mobilization relative to acetylcholine; format: functional, cell-based

Ratio [1]: > 250 | Ratio [2]: 30 | Ratio [3]: 8 | Activity [4]: Active | Ki [5]: 18.2 µM | Ki [6]: > 100 µM | Ki [7]: 0.617 µM | Ki [8]: 4.9 µM | IC50 [9]: 0.479 µM
Compound: O=C(CCN1CCCc2ccccc21)Nc1cccc2cccnc12
